Compounds with a hit are over-represented: about 1.9% of the library has one in this group of screens.
PG9 Ab binder: PG9 antibody binding by small molecule | TR-FRET gp120-PG9 antibody binding | inhibition, % at 6.7 µM | hit rate 0.43% among 360,000 | AID 624416; in the data active means inhibition above about 8.5%
Rce1 inh: yeast Ras-converting enzyme inhibition | hit rate 0.27% among 290,000 | yeast membranes, quenched prenylated peptide cleavage fluorescence | Q03530 | calls only;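 active means fall in fluorescence gain of 50% or more versus controls, with final raw signal at or below 3038400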
Target sequence (Q03530 whole entry, looked up): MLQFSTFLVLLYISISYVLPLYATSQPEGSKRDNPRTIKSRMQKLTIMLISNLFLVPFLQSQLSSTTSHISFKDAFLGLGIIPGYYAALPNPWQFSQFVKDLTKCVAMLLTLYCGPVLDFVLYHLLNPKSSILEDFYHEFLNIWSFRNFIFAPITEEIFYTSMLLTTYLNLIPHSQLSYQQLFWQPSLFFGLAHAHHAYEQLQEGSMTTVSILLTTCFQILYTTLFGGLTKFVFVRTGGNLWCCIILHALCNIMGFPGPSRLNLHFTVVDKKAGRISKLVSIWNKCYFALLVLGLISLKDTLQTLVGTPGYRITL
UCH37 inh: human UCH37 deubiquitinating enzyme inhibition | Q9Y5K5 | purified proteasome/UCH37, Ub-AMC cleavage fluorescence | hit rate 0.33% among 330,000 | AID 588478 | inhibition, % (test concentration not listed);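 active means mean inhibition over replicate wells above about 20%, limit read from the data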
Target sequence (Q9Y5K5 whole entry, looked up): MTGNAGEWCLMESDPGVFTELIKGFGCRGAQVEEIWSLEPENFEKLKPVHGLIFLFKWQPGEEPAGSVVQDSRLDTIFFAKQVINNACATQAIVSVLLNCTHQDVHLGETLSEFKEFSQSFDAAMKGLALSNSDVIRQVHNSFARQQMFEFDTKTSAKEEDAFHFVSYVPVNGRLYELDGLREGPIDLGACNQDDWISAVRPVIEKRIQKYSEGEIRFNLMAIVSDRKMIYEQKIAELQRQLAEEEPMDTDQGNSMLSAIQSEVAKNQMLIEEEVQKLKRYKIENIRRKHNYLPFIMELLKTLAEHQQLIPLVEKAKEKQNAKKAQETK
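Assay system: Proteasome-bound UCH37. Buffer or medium: pH 7.4 Tris-HCl (50 mM) with ovalbumin, ATP-MgCl2, DTT. Incubation: 30 min preincubation with enzyme, 25 min cleavage at room temperature. Measured by: fluorescence, ex 355 nm, em 460 nm. Read-out basis: percent inhibition. Control set: wells without proteasome as full block, compound-free enzyme plus substrate as uninhibited.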
CR mimetic SO: caloric restriction mimetics inhibiting age-related superoxide in yeast; S. cerevisiae aged cells, superoxide DHE fluorescence; stronger effect = lower value; superoxide response (% of plate mean), % at 10 µM; hit rate 0.18% among 330,000; AID 2690;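 active means superoxide response under a set limit, about three screen SD below normal, cut at about 65% in these data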;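 further: yeast aged for seven days with compound at 30 °C before DHE staining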
MIN6 prolif: induces beta-cell replication in MIN6 cells; MIN6 cells proliferation, ATPlite luminescence, 48 h; cells starved in 0.2% serum; 100% = growth in 10% serum; hit rate 0.29% among 330,000; AID 2380; proliferation, % at 10 µM;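 active means compounds whose signal lies at least 3.5 SD above the mean of all wells on their plate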
Rev-erbA mod: Rev-erb alpha (human) modulation. P20393. Rev-erbα–FITC-DNA binding, fluorescence polarization, 90 min. activity, % at 10 µM. hit rate 0.79% among 370,000. AID 1259318;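 active means activity above about 14%, limit read from the data; passing the limit was not always enough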
UCH37 confirm: reconfirmed inhibitor of human deubiquitinase UCH37. hit rate 27% among 480. Proteasome-bound UCH37, Ub-AMC cleavage fluorescence. AID 624100. shares compounds with UCH37 inh. inhibition, % at 20 µM;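 active means average inhibition over replicates above about 50%, so the earlier screening hit is confirmed, limit read from the data; inactive means the rest, counted as false positives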;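 further: based on cleavage rate fitted by regression over a 30 min kinetic read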
Hits are given with their value; ! = not active in a repeat.

O=C(NN=c1c(=O)c2ccccc2c1=O)c1ccccc1 was read as PG9 Ab binder inactive, Rce1 inh inactive, UCH37 inh 79, CR mimetic SO inactive, MIN6 prolif inactive, Rev-erbA mod inactive and UCH37 confirm 77.
`CC(=O)N(C1=C(N)C(=O)c2ccccc2C1=O)c1ccccc1` gave PG9 Ab binder inactive, Rce1 inh inactive, UCH37 inh 37, CR mimetic SO inactive, MIN6 prolif inactive, Rev-erbA mod inactive and UCH37 confirm inactive.
`COCCN=c1scc(-c2ccco2)n1N=Cc1ccc(O)c(O)c1O` gave UCH37 inh inactive.
Screening COc1ccc(C)cc1S(=O)(=O)NCCC1=CCCCC1 returned PG9 Ab binder inactive, Rce1 inh inactive, UCH37 inh 58.3, CR mimetic SO inactive, MIN6 prolif inactive, Rev-erbA mod inactive and UCH37 confirm inactive.
C=Cc1c(C)c2cc3[nH]c(cc4nc(cc5nc(cc1[nH]2)C(C)=C5CCC(=O)O)C(CCC(=O)O)=C4C)c(C)c3C=C was read as PG9 Ab binder inactive, Rce1 inh inactive, UCH37 inh 47!, CR mimetic SO inactive, MIN6 prolif inactive, Rev-erbA mod inactive and UCH37 confirm 100.
Screening CC(C)(C)OC(=O)N1CCC[C@H]1C(=O)NN=Cc1cccc2nccnc12 returned UCH37 inh inactive.
Screening CCOC(=O)c1c(NC(=S)Nc2ccccc2)sc2c1CCN(CCc1ccccc1)C2 returned CR mimetic SO inactive.
Screening COc1ccc(C=NNC(=O)CNC(=O)c2ccc3c(c2)OCCO3)cc1OC returned UCH37 inh inactive.
Screening Cn1cccc1/C=C1\SC(=S)N(CC(=O)O)C1=O returned PG9 Ab binder inactive, UCH37 inh 25, CR mimetic SO inactive, Rev-erbA mod inactive and UCH37 confirm inactive.
Screening COc1ccc(OC)c(C2/C(=C(/O)c3cnn(-c4ccccc4)c3C)C(=O)C(=O)N2CCN(C)C)c1 (centres undefined) returned PG9 Ab binder inactive, Rce1 inh inactive, UCH37 inh 35, CR mimetic SO inactive, MIN6 prolif inactive, Rev-erbA mod inactive and UCH37 confirm inactive.
COc1cccc(C=Nn2c(C)nc3ccccc32)c1OC was read as UCH37 inh inactive.
For Cc1cc(/C=N/NC(=O)C(O)(c2ccccc2)c2ccccc2)c(C)n1-c1cccc(C(=O)O)c1 the results were PG9 Ab binder inactive, Rce1 inh inactive, CR mimetic SO inactive, MIN6 prolif inactive and Rev-erbA mod inactive.
O=C(CC(CC(=O)c1ccccc1)c1ccccc1)c1ccccc1 was read as PG9 Ab binder inactive, Rce1 inh inactive, UCH37 inh inactive, CR mimetic SO inactive, MIN6 prolif inactive and Rev-erbA mod inactive.
Clc1ccc(Nc2nc(-c3ccncc3)cs2)cc1 was read as PG9 Ab binder inactive, Rce1 inh inactive, UCH37 inh 49.4, CR mimetic SO inactive, MIN6 prolif inactive, Rev-erbA mod inactive and UCH37 confirm inactive.
Screening CCN(C(=O)COc1ccc2ccc(=O)oc2c1)C1CCCCC1 returned PG9 Ab binder inactive, UCH37 inh inactive, CR mimetic SO inactive, MIN6 prolif inactive and Rev-erbA mod inactive.
`CC(=O)Nc1ccc(S(=O)(=O)/N=C2\C(=O)c3ccccc3C([O-])=C2n2cc[n+](-c3ccccn3)c2)cc1` gave PG9 Ab binder inactive, Rce1 inh inactive, UCH37 inh 56.5, CR mimetic SO inactive, MIN6 prolif inactive, Rev-erbA mod inactive and UCH37 confirm 58.3.
Cc1ccc(NC2=C(NCCO)C(=O)c3ccccc3C2=O)cc1 was read as PG9 Ab binder inactive, Rce1 inh inactive, UCH37 inh 26.2, CR mimetic SO inactive, MIN6 prolif inactive, Rev-erbA mod inactive and UCH37 confirm inactive.
`CN(c1ccc(OCC(=O)Nc2ccc(S(N)(=O)=O)cc2)cc1)S(=O)(=O)c1ccc(F)cc1` gave PG9 Ab binder inactive, UCH37 inh inactive and Rev-erbA mod inactive.
For CN(C)Cc1c(C(=O)NN=Cc2cccc(OCc3ccccc3)c2)nnn1-c1nonc1N the results were UCH37 inh inactive.
Screening O=C(NN=C1CC(=NNC(=O)c2ccncc2)c2ccccc21)c1ccncc1 returned UCH37 inh 46 and UCH37 confirm 77.
`O=C1C=C(Nc2ccccc2)c2ccccc2C1=O` gave PG9 Ab binder inactive, Rce1 inh inactive, UCH37 inh 65, MIN6 prolif inactive, Rev-erbA mod inactive and UCH37 confirm inactive.
`CC(=O)N1CN(C2CC(C)(C)NC(C)(C)C2)Cc2c1sc1c2CCCC1` gave PG9 Ab binder inactive, Rce1 inh inactive, UCH37 inh inactive, CR mimetic SO inactive, MIN6 prolif inactive and Rev-erbA mod inactive.
For Cc1ccsc1C=NNC(=O)c1cc(-c2ccncc2)nc2ccccc12 the results were UCH37 inh inactive.
For Cc1c(N=C2N=C(NC(=O)NC(C)(C)C)c3ccccc32)c(=O)n(-c2ccccc2)n1C the results were PG9 Ab binder inactive, Rce1 inh inactive, UCH37 inh inactive, CR mimetic SO inactive, MIN6 prolif inactive and Rev-erbA mod inactive.
Screening O=C(NN=C/C(Cl)=C/c1ccc([N+](=O)[O-])cc1)C(=O)Nc1ccc(C(=O)O)cc1 returned UCH37 inh inactive.
O=c1[nH]c2ccccc2cc1CN(Cc1cccnc1)S(=O)(=O)c1ccc([N+](=O)[O-])cc1 was read as PG9 Ab binder inactive, Rce1 inh inactive, UCH37 inh inactive, CR mimetic SO inactive, MIN6 prolif inactive and Rev-erbA mod inactive.
NC(=O)CC(NC(=O)Cc1ccc(Cl)cc1)c1ccc(NCCc2ccccc2F)c([N+](=O)[O-])c1 (centres undefined) was read as PG9 Ab binder inactive, Rce1 inh inactive, UCH37 inh 47.8, CR mimetic SO inactive, MIN6 prolif inactive, Rev-erbA mod inactive and UCH37 confirm inactive.
CC(NC(=O)COC(=O)c1ccc([N+](=O)[O-])o1)c1ccccc1 (centres undefined) was read as PG9 Ab binder inactive, UCH37 inh 26, CR mimetic SO inactive, MIN6 prolif inactive, Rev-erbA mod inactive and UCH37 confirm inactive.
Screening Cc1ccc(SC(c2ccccc2)C(Cn2cncn2)C(=O)c2ccccc2)cc1 (centres undefined) returned PG9 Ab binder inactive, Rce1 inh inactive, UCH37 inh 42.3, CR mimetic SO inactive, MIN6 prolif inactive, Rev-erbA mod inactive and UCH37 confirm inactive.
`CC(C)(C)c1ccc(C=NOCC(=O)NCc2ccccc2)cc1` gave UCH37 inh inactive.
Screening CCCCNC1=CC(=O)C(=O)c2ccccc21 returned PG9 Ab binder inactive, Rce1 inh inactive, UCH37 inh 49, CR mimetic SO inactive, MIN6 prolif inactive, Rev-erbA mod inactive and UCH37 confirm inactive.

Bioassay records from PubChem.
